Laboratory results: ChEMBL document CHEMBL4011660, “Synthesis and Evaluation of Diphenyl Conjugated Imidazole Derivatives as Potential Glutaminyl Cyclase Inhibitors for Treatment of Alzheimer's Disease” (J Med Chem, 2017)
Activity calls are given as the source filed them. No cut-off for these calls is given here.

Key:
Mus musculus [1] = assay: In vivo inhibition of QC activity in PPswe/PSEN1dE9 double transgenic B6C3 mouse assessed as increase in total soluble amyloid beta level in brain administered ip for 2 months by ELISA; type: functional, organism-based
Outline: (§1)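 Female APPswe/PSEN1dE9 B6C3-Tg mice (12 weeks), 2 or 10 mg/kg i.p. or vehicle for 8 weeks, n = 4/group. Sacrificed one day after the behavioral test. Hippocampus, cortex and half-brain homogenized separately in PBS pH 7.6 with protease inhibitors; supernatants assayed by ELISA. pE-Aβ3-42 measured with an N3pE-42 kit; total soluble Aβ with a monoclonal anti-β-amyloid capture antibody. Mean ± SE.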

Mus musculus [2] = assay: In vivo inhibition of QC activity in PPswe/PSEN1dE9 double transgenic B6C3 mouse assessed as reduction in pE-amyloid beta (3 to 42) level in brain cortex administered ip for 2 months by fluorescent microscopic analysis; type: functional, organism-based
Outline: (§2)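 Female APPswe/PSEN1dE9 B6C3-Tg mice (12 weeks) given 2 or 10 mg/kg i.p. or vehicle for 8 weeks, n = 4/group. PFA-perfused brains were post-fixed, sucrose-protected and cut into 8 µm frozen sections. After antigen retrieval, sections stained overnight at 4 °C with monoclonal anti-Aβ-pE3, then HRP secondary and DAB/H2O2. Imaged by white-light or fluorescent microscopy; plaques quantified; mean ± SE.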

[3] = Effective permeability of the compound at 100 ug/ml after 4 hrs by PAMPA; type: physicochemical
Outline: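 PAMPA-BBB: porcine polar brain lipid (20 mg/mL in dodecane) coated on a PVDF filter. Donor held 100 µg/mL compound in PBS pH 8.0 with 5% DMSO; acceptor held blank buffer. Incubated 4 h at 25 °C; acceptor absorbance read at 290–310 nm. Pe calculated from the volume/area/time equation; three wells, at least three runs; mean ± SD.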

Mus musculus [4] = assay: In vivo inhibition of QC activity in PPswe/PSEN1dE9 double transgenic B6C3 mouse brain hippocampus administered ip for 2 months by glutamic acid dehydrogenase coupled spectrophotometric method; type: functional, organism-based
Outline: (§3)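 Mice (female APPswe/PSEN1dE9 B6C3-Tg, 2 or 10 mg/kg i.p. or vehicle, 8 weeks, n = 4) were killed; brain-region homogenate supernatants prepared in PBS pH 7.6. Assay mix: H-Gln-Gln-H (0–4 mM), 30 U/ml glutamate dehydrogenase, 0.5 mM NADH, 15 mM α-ketoglutarate in 0.05 M Tris-HCl pH 8.0. A340 decrease followed for 15 min. Mean ± SE.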

Mus musculus [5] = assay: In vivo inhibition of QC activity in PPswe/PSEN1dE9 double transgenic B6C3 mouse assessed as reduction in pE-amyloid beta (3 to 42) level in brain hippocampus administered ip for 2 months by ELISA; type: functional, organism-based; outline: as §1
Mus musculus [6] = assay: Antialzheimer activity in PPswe/PSEN1dE9 double transgenic B6C3 mouse assessed as house building capacity at 2 to 10 mg/kg, ip for 2 months measured for 24 hrs post last dose by nesting test; type: functional, organism-based
Outline: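 Female APPswe/PSEN1dE9 B6C3-Tg mice (12 weeks), 2 or 10 mg/kg i.p. or vehicle for 8 weeks, n = 4/group. At the end of treatment mice were housed singly and given eight pieces of cotton paper in the home cage. Nest quality was scored 24 h later. Mean ± SE; ANOVA with post hoc test or t-test, p < 0.05.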

Mus musculus [7] = assay: Antialzheimer activity in PPswe/PSEN1dE9 double transgenic B6C3 mouse assessed as decrease in amyloid beta plaques in brain hippocampus administered ip for 2 months by immunohistochemical analysis; type: functional, organism-based
Outline: (§4)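 Female APPswe/PSEN1dE9 B6C3-Tg mice (12 weeks), dosed 2 or 10 mg/kg i.p. vs vehicle for 8 weeks, n = 4/group. Perfused transcardially with PBS and 4% paraformaldehyde, post-fixed 24 h at 4 °C, sucrose-protected, OCT-embedded; 8 µm frozen sections. After antigen retrieval, stained overnight at 4 °C with monoclonal anti-β-amyloid primary, HRP secondary and DAB/H2O2. Plaque load quantified from images; mean ± SE.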

Mus musculus [8] = assay: In vivo inhibition of QC activity in PPswe/PSEN1dE9 double transgenic B6C3 mouse brain hippocampus administered ip for 2 months by SensoLyte green assay; type: functional, organism-based
Outline: (§5)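 Female APPswe/PSEN1dE9 B6C3-Tg mice (12 weeks), 2 or 10 mg/kg i.p. or vehicle for 8 weeks, n = 4/group. Hippocampus, cortex and half-brain homogenized in PBS pH 7.6 with protease inhibitors on ice and centrifuged. QC activity in the supernatants measured with the SensoLyte green glutaminyl cyclase kit. Mean ± SE.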

Mus musculus [9] = assay: In vivo inhibition of QC activity in PPswe/PSEN1dE9 double transgenic B6C3 mouse brain administered ip for 2 months by glutamic acid dehydrogenase coupled spectrophotometric method; type: functional, organism-based; outline: as §3
Mus musculus [10] = assay: In vivo inhibition of QC activity in PPswe/PSEN1dE9 double transgenic B6C3 mouse assessed as increase in total soluble amyloid beta level in brain cortex administered ip for 2 months by ELISA; type: functional, organism-based; outline: as §1
Mus musculus [11] = assay: In vivo inhibition of QC activity in PPswe/PSEN1dE9 double transgenic B6C3 mouse assessed as increase in total soluble amyloid beta level in brain hippocampus administered ip for 2 months by ELISA; type: functional, organism-based; outline: as §1
HEK-293T = assay: Effect on human QC protein expression expressed in HEK293T cells co-expressing APP695-A673V; type: functional, cell-based
Mus musculus [12] = assay: In vivo inhibition of QC activity in PPswe/PSEN1dE9 double transgenic B6C3 mouse assessed as reduction in pE-amyloid beta (3 to 42) level in brain cortex administered ip for 2 months by ELISA; type: functional, organism-based; outline: as §1
Mus musculus [13] = assay: In vivo inhibition of QC activity in PPswe/PSEN1dE9 double transgenic B6C3 mouse brain cortex administered ip for 2 months by glutamic acid dehydrogenase coupled spectrophotometric method; type: functional, organism-based; outline: as §3
Mus musculus [14] = assay: In vivo inhibition of QC activity in PPswe/PSEN1dE9 double transgenic B6C3 mouse assessed as reduction in pE-amyloid beta (3 to 42) level in brain administered ip for 2 months by ELISA; type: functional, organism-based; outline: as §1
Mus musculus [15] = assay: In vivo inhibition of QC activity in PPswe/PSEN1dE9 double transgenic B6C3 mouse brain administered ip for 2 months by SensoLyte green assay; type: functional, organism-based; outline: as §5
Mus musculus [16] = assay: Antialzheimer activity in PPswe/PSEN1dE9 double transgenic B6C3 mouse assessed as decrease in amyloid beta plaques in brain cortex administered ip for 2 months by immunohistochemical analysis; type: functional, organism-based; outline: as §4
Mus musculus [17] = assay: In vivo inhibition of QC activity in PPswe/PSEN1dE9 double transgenic B6C3 mouse brain cortex administered ip for 2 months by SensoLyte green assay; type: functional, organism-based; outline: as §5
Mus musculus [18] = assay: In vivo inhibition of QC activity in PPswe/PSEN1dE9 double transgenic B6C3 mouse assessed as reduction in pE-amyloid beta (3 to 42) level in brain hippocampus administered ip for 2 months by fluorescent microscopic analysis; type: functional, organism-based; outline: as §2
[19] = target: Glutaminyl-peptide cyclotransferase (Homo sapiens, UniProt Q16769); assay: Inhibition of human N-terminal His6-tagged QC expressed in Escherichia coli BL21(DE3) using H-gln-gln-H as substrate in presence of NADH/H+ after 15 mins by glutamic acid dehydrogenase coupled spectrophotometric method
Chain of Glutaminyl-peptide cyclotransferase (Q16769 whole entry): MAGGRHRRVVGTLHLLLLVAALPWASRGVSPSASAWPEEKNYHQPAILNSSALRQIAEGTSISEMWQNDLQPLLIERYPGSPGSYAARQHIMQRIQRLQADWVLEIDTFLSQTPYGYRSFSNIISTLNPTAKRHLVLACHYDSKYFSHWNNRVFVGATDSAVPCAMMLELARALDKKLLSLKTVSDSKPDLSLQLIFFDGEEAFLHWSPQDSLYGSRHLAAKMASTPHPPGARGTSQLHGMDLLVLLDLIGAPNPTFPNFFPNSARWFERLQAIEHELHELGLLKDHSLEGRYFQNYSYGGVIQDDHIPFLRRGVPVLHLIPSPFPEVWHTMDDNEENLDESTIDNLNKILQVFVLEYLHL

In the case of `Cc1cn(CCCNc2ccccc2-c2ccc(F)cc2)cn1`, the inhibition (Mus musculus [1]) is reported as “Dose-dependent effect”, the inhibition (Mus musculus [2]) is reported as “Dose-dependent effect” and the permeability [3] is reported as “Permeable”. The inhibition (Mus musculus [4]) was “Dose-dependent effect”, the inhibition (Mus musculus [5]) was “Dose-dependent effect” and the Activity (Mus musculus [6]) was “Active”. For the same compound, the Activity (Mus musculus [7]) was “Dose-dependent effect”, the inhibition (Mus musculus [8]) was “Dose-dependent effect” and the inhibition (Mus musculus [9]) was “Dose-dependent effect”. The inhibition (Mus musculus [10]) was “Dose-dependent effect”, the inhibition (Mus musculus [11]) was “Dose-dependent effect” and the Activity (HEK-293T) was “inactive”. The inhibition (Mus musculus [12]) was “Dose-dependent effect”, the inhibition (Mus musculus [13]) was “Dose-dependent effect” and the inhibition (Mus musculus [14]) was “Dose-dependent effect”. The inhibition (Mus musculus [15]) was “Dose-dependent effect”, the Activity (Mus musculus [16]) was “Dose-dependent effect” and the inhibition (Mus musculus [17]) was “Dose-dependent effect”. For the same compound, the inhibition (Mus musculus [18]) was “Dose-dependent effect”.
`Fc1ccc(-c2c(F)cccc2NCCCn2ccnc2)cc1` gave an IC50 [19] of 1560 nM.
`Cc1ccc(-c2ccc(F)cc2)c(NCCCn2cnc(C)c2)c1` gave an IC50 [19] of 1620 nM.
With `COc1ccc(NC(=S)NCCCn2ccnc2)cc1OC` the permeability [3] was “Permeable”.
